Data reported in ChEMBL document CHEMBL1140904, “Synthesis and analysis of novel glycerolipids for the treatment of metabolic syndrome” (J Med Chem, 2009).

Key:
Rattus norvegicus [1] = assay: Effect on fatty acid composition in Wistar rat assessed as change in plasma LCn-6/18:2 level at dose equivalent to 250 umol of tetradecylthioacetic acid, po after 6 days; format: functional
Rattus norvegicus [2] = assay: Effect on fatty acid composition in Wistar rat assessed as change in liver saturated fatty acid level at dose equivalent to 85 umol of tetradecylthioacetic acid, po after 6 days; format: functional
Summary of the method: (§1)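 Male Wistar rats were gavaged once daily for 6 days with compound in 0.5% CMC at 85 or 250 µmol TTA-equivalent per animal. Controls received palmitic acid. Liver was homogenized in 0.25 M sucrose/10 mM HEPES pH 7.4/1 mM EDTA at 0-4 °C. Lipids were extracted with chloroform:methanol 2:1 and spiked with 21:0 internal standard. Fatty acids were BF3-methanol transesterified and quantified as wt%. Values are mean ± SD, n=5.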

Rattus norvegicus [3] = assay: Effect on fatty acid composition in Wistar rat assessed as change in liver MUFA level at dose equivalent to 85 umol of tetradecylthioacetic acid, po after 6 days; format: functional; summary of the method: as §1
Rattus norvegicus [4] = assay: Effect on fatty acid composition in Wistar rat assessed as change in liver LCPUFA, n-6 level at dose equivalent to 85 umol of tetradecylthioacetic acid, po after 6 days; format: functional; summary of the method: as §1
Rattus norvegicus [5] = assay: Effect on fatty acid composition in Wistar rat assessed as change in liver LCn-6/18:2 level at dose equivalent to 85 umol of tetradecylthioacetic acid, po after 6 days; format: functional; summary of the method: as §1
Rattus norvegicus [6] = assay: Effect on fatty acid composition in Wistar rat assessed as change in liver MUFA level at dose equivalent to 250 umol of tetradecylthioacetic acid, po after 6 days; format: functional; summary of the method: as §1
Rattus norvegicus [7] = assay: Effect on fatty acid composition in Wistar rat assessed as change in liver PUFA level at dose equivalent to 250 umol of tetradecylthioacetic acid, po after 6 days; format: functional; summary of the method: as §1
Rattus norvegicus [8] = assay: Effect on fatty acid composition in Wistar rat assessed as change in liver 18;2, n-6 level at dose equivalent to 250 umol of tetradecylthioacetic acid, po after 6 days; format: functional; summary of the method: as §1
Rattus norvegicus [9] = assay: Effect on fatty acid composition in Wistar rat assessed as change in liver LCPUFA, n-6 level at dose equivalent to 250 umol of tetradecylthioacetic acid, po after 6 days; format: functional; summary of the method: as §1
Rattus norvegicus [10] = assay: Effect on fatty acid composition in Wistar rat assessed as change in liver LCn-6/18:2 level at dose equivalent to 250 umol of tetradecylthioacetic acid, po after 6 days; format: functional; summary of the method: as §1
Rattus norvegicus [11] = assay: Decrease in plasma cholesterol level in po dosed Wistar rat after 6 days; format: functional, organism-based
Summary of the method: (§2)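 Male Wistar rats (170-210 g), housed in pairs with chow and water, were gavaged once daily for 6 days with test lipid in 0.5% (w/v) carboxymethylcellulose at 85 or 250 µmol TTA-equivalent per animal. Controls received palmitic acid in CMC. Plasma triacylglycerol and cholesterol were measured with an enzymatic kit, and liver levels were also determined. Values are mean ± SD, n=5 rats.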

Rattus norvegicus [12] = assay: Decrease in plasma triacylglycerol level in po dosed Wistar rat after 6 days; format: functional, organism-based; summary of the method: as §2
Rattus norvegicus [13] = assay: Decrease in plasma cholesterol level in Wistar rat at dose equivalent to 250 umol of tetradecylthioacetic acid, po after 6 days relative to control; format: functional; design: scale not given: the % may be the effect or the level left; summary of the method: as §2
Rattus norvegicus [14] = assay: Decrease in plasma triacylglycerol level in Wistar rat at dose equivalent to 250 umol of tetradecylthioacetic acid, po after 6 days relative to control; format: functional; design: scale not given: the % may be the effect or the level left; summary of the method: as §2
Rattus norvegicus [15] = assay: Effect on fatty acid composition in Wistar rat assessed as change in plasma saturated fatty acid level at dose equivalent to 250 umol of tetradecylthioacetic acid, po after 6 days; format: functional
Rattus norvegicus [16] = assay: Effect on fatty acid composition in Wistar rat assessed as change in plasma MUFA level at dose equivalent to 250 umol of tetradecylthioacetic acid, po after 6 days; format: functional
Rattus norvegicus [17] = assay: Effect on fatty acid composition in Wistar rat assessed as change in plasma LCPUFA, n-6 level at dose equivalent to 250 umol of tetradecylthioacetic acid, po after 6 days; format: functional
Rattus norvegicus [18] = assay: Induction of PPAR-alpha-regulated HMG-CoA synthase activity in po dosed Wistar rat after 6 days; format: functional, organism-based
Summary of the method: (§3)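 Wistar rats were gavaged daily for 6 days at 85 or 250 µmol TTA-equivalent in 0.5% CMC, with palmitic acid controls. HMG-CoA synthase activity was assayed in the liver postnuclear fraction by the Clinkenbeard method. Mean ± SD, 5 rats/group.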

Rattus norvegicus [19] = assay: Induction of PPAR-alpha-regulated fatty acyl-CoA oxidase activity in po dosed Wistar rat after 6 days; format: functional, organism-based
Summary of the method: (§4)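 Rats were dosed by gastric intubation for 6 days at 85 or 250 µmol TTA-equivalent in 0.5% CMC, with palmitic acid controls. Fatty acyl-CoA oxidase was measured in the liver postnuclear fraction by a coupled assay, following H2O2 production as the rise in dichlorofluorescein absorbance with palmitoyl-CoA. Mean ± SD, n=5.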

Rattus norvegicus [20] = assay: Induction of PPAR-alpha-regulated mitochondrial HMG-CoA synthase activity in Wistar rat at dose equivalent to 250 umol of tetradecylthioacetic acid, po after 6 days relative to control; format: functional; summary of the method: as §3
Rattus norvegicus [21] = assay: Induction of PPAR-alpha-regulated mitochondrial fatty acyl-CoA oxidase activity in Wistar rat at dose equivalent to 250 umol of tetradecylthioacetic acid, po after 6 days relative to control; format: functional; conditions: in the assay text read “peroxisomal fatty acyl-CoA oxidase” for “mitochondrial fatty acyl-CoA oxidase”; summary of the method: as §4
Rattus norvegicus [22] = assay: Induction of PPAR-alpha-regulated CPT2 activity in po dosed Wistar rat after 6 days; format: functional, organism-based
Summary of the method: (§5)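 Wistar rats were dosed orally for 6 days (85 or 250 µmol TTA-equivalent in 0.5% CMC; palmitic acid controls). CPT-II activity was measured in the liver mitochondrial fraction, prepared from sucrose/HEPES pH 7.4/EDTA homogenate at 0-4 °C. Means ± SD from 5 rats per group.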

Rattus norvegicus [23] = assay: Induction of PPAR-alpha-regulated CPT2 activity in po dosed Wistar rat after 6 days relative to control; format: functional; summary of the method: as §5
Rattus norvegicus [24] = assay: Increase in [1-14C]palmitoyl-CoA oxidation in po dosed Wistar rat liver homogenate after 6 days; format: functional, organism-based
Summary of the method: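 Rats were dosed by gastric intubation for 6 days with 85 or 250 µmol TTA-equivalent in 0.5% CMC, with palmitic acid controls. Liver was homogenized in 0.25 M sucrose, 10 mM HEPES pH 7.4, 1 mM EDTA at 0-4 °C. Palmitoyl-CoA oxidation was read as acid-soluble products from [1-14C]-palmitoyl-CoA in the postnuclear fraction. Mean ± SD, n=5.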

Rattus norvegicus [25] = assay: Plasma concentration in Wistar rat assessed as tetradecylthioacetic acid at dose equivalent to 85 umol of tetradecylthioacetic acid, po after 6 days; format: ADME, organism-based; conditions: in vivo, 144 h
Rattus norvegicus [26] = assay: Plasma concentration in Wistar rat assessed as tetradecylthioacetic acid at dose equivalent to 250 umol of tetradecylthioacetic acid, po after 6 days; format: ADME, organism-based; conditions: in vivo, 144 h
Liver = assay: Drug concentration in Wistar rat liver assessed as tetradecylthioacetic acid at dose equivalent to 85 umol of tetradecylthioacetic acid, po after 6 days; format: ADME, organism-based; conditions: in vivo, 144 h; summary of the method: as §1
Rattus norvegicus [27] = assay: Effect on fatty acid composition in Wistar rat assessed as change in plasma saturated fatty acid level at dose equivalent to 85 umol of tetradecylthioacetic acid, po after 6 days; format: functional
Rattus norvegicus [28] = assay: Effect on fatty acid composition in Wistar rat assessed as change in plasma PUFA level at dose equivalent to 85 umol of tetradecylthioacetic acid, po after 6 days; format: functional
Rattus norvegicus [29] = assay: Effect on fatty acid composition in Wistar rat assessed as change in plasma 18;2, n-6 level at dose equivalent to 85 umol of tetradecylthioacetic acid, po after 6 days; format: functional

How did the Activity (Rattus norvegicus [1]) turn out when CCCCCCCCCCCCCCSCC(=O)OC[C@H](COP(=O)([O-])OCC[N+](C)(C)C)OC(=O)CSCCCCCCCCCCCCCC [PHOSPHATIDYLCHOLINE] was run?
The Activity was 1.25%.

What about the Activity (Rattus norvegicus [2]) of the same compound?
The Activity was 39.67%.

And the Activity (Rattus norvegicus [3])?
Its Activity is 16.66%.

What about the Activity (Rattus norvegicus [4]) of the same compound?
The Activity was 26.13%.

What about the Activity (Rattus norvegicus [5]) of the same compound?
The Activity was 2.19%.

What about the Activity (Rattus norvegicus [6]) of the same compound?
Its Activity is 16.33%.

What about the Activity (Rattus norvegicus [7]) of the same compound?
The Activity was 4.05%.

What about the Activity (Rattus norvegicus [8]) of the same compound?
The Activity was 8.79%.

What about the Activity (Rattus norvegicus [9]) of the same compound?
Its Activity is 30.3%.

What about the Activity (Rattus norvegicus [10]) of the same compound?
The Activity was 3.49%.

And the Activity (Rattus norvegicus [11])?
The Activity was “Dose-dependent effect”.

What about the Activity (Rattus norvegicus [12]) of the same compound?
The Activity was “Dose-dependent effect”.

And the Activity (Rattus norvegicus [13])?
The Activity was 60%.

And the Activity (Rattus norvegicus [14])?
Its Activity is 60%.

And the Activity (Rattus norvegicus [15])?
The Activity was 35.25%.

What about the Activity (Rattus norvegicus [16]) of the same compound?
The Activity was 21.62%.

What about the Activity (Rattus norvegicus [17]) of the same compound?
The Activity was 22.07%.

What about the Activity (Rattus norvegicus [18]) of the same compound?
Its Activity is “Dose-dependent effect”.

And the Activity (Rattus norvegicus [19])?
Its Activity is “Dose-dependent effect”.

And the “fold change (FC)” value (Rattus norvegicus [20])?
Its value is 4.

What about the “fold change (FC)” value (Rattus norvegicus [21]) of the same compound?
Its value is 5.

What about the Activity (Rattus norvegicus [22]) of the same compound?
The Activity was “Dose-dependent effect”.

What about the “fold change (FC)” value (Rattus norvegicus [23]) of the same compound?
Its value is 3.

What about the Activity (Rattus norvegicus [24]) of the same compound?
The Activity was “Dose-dependent effect”.

And the Drug uptake (Rattus norvegicus [25])?
The Drug uptake was 0.9%.

And the Drug uptake (Rattus norvegicus [26])?
Its Drug uptake is 1.95%.

And the Drug uptake (Liver)?
Its Drug uptake is 1.28%.

What about the Drug uptake (Liver; in the assay text read “equivalent to 250 umol” for “equivalent to 85 umol”) of the same compound?
Its Drug uptake is 3.34%.

And the Activity (Rattus norvegicus [27])?
The Activity was 35.65%.

What about the Activity (Rattus norvegicus [28]) of the same compound?
Its Activity is 2.42%.

What about the Activity (Rattus norvegicus [29]) of the same compound?
Its Activity is 19.52%.
